Experimental data from PMC7709506 (ESMO Open, 2020).
Entries after “also recorded” stand apart in the source; their conditions may differ.

Assay: Safety and tolerability
Assay type: in vivo, human
Outline: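 Open-label multicentre phase I/IIa trial in adults with advanced or metastatic solid tumours. Part 1 used 3+3 oral capsule escalation at 50–800 mg/day to define DLT and MTD. Part 2 gave tablets. Treatment continued until progression, intolerable AE or study end, with dose decisions by a safety monitoring board. AEs of special interest were monitored. The safety population was all dosed patients, summarised by dose level.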

## Cn1cc(-c2ccc3c(c2)ncn3-c2cc(NS(=O)(=O)C3CC3)cc(-c3ccc(F)cc3F)c2)cn1 [ODM-203]
Capsule 600 mg (n=30)
  Decreased appetite: 9 (30.0) n (%)
  Diarrhoea: 17 (56.7) n (%)
  Dry mouth: 14 (46.7) n (%)
  Dry skin: 1 (3.3) n (%)
  Dysgeusia: 5 (16.7) n (%)
  Epistaxis: 8 (26.7) n (%)
  Fatigue: 10 (33.3) n (%)
  Hyperbilirubinaemia: 10 (33.3) n (%)
  Hyperphosphataemia: 6 (20.0) n (%)
  Hypertension: 5 (16.7) n (%)
  Jaundice: 10 (33.3) n (%)
  Mucosal inflammation: 1 (3.3) n (%)
  Myalgia: 4 (13.3) n (%)
  Nasal dryness: 5 (16.7) n (%)
  Nausea: 4 (13.3) n (%)
  Onycholysis: 6 (20.0) n (%)
  Palmar-plantar eryrthodysaestesia: 11 (36.7) n (%)
  Related AE: 30 (100) n (%)
  Related SAEs: 8 (26.7) n (%)
  Stomatitis: 11 (36.7) n (%)
  Vomiting: 2 (6.7) n (%)
  Weight decreased: 10 (33.3) n (%)
Capsule 800 mg
  patients with a DLT (punctate keratitis): 1 patient
Capsule 800 mg (n=7)
  AE leading to death: 0 n (%)
  AE leading to discontinuation: 3 (42.9) n (%)
  AE leading to dose reduction: 0 n (%)
  AE leading to treatment interruption: 5 (71.4) n (%)
  Alopecia: 5 (71.4) n (%)
  Any AE: 7 (100) n (%)
  Arthralgia: 4 (57.1) n (%)
  Asthenia: 2 (28.6) n (%)
  Blood bilirubin increased: 3 (42.9) n (%)
  Conjugated bilirubin increased: 0 n (%)
  Decreased appetite: 1 (14.3) n (%)
  Diarrhoea: 4 (57.1) n (%)
  Dry skin: 1 (14.3) n (%)
  Dysgeusia: 1 (14.3) n (%)
  Epistaxis: 3 (42.9) n (%)
  Fatigue: 2 (28.6) n (%)
  Hyperbilirubinaemia: 4 (57.1) n (%)
  Hyperphosphataemia: 3 (42.9) n (%)
  Hypertension: 0 n (%)
  Jaundice: 2 (28.6) n (%)
  Mucosal inflammation: 0 n (%)
  Myalgia: 2 (28.6) n (%)
  Nasal dryness: 0 n (%)
  Nausea: 0 n (%)
  Onycholysis: 2 (28.6) n (%)
  Palmar-plantar eryrthodysaestesia: 1 (14.3) n (%)
  Related AE: 7 (100) n (%)
  Related SAEs: 1 (14.3) n (%)
  Stomatitis: 4 (57.1) n (%)
  Vomiting: 0 n (%)
  Weight decreased: 1 (14.3) n (%)
capsule, up to 800 mg once daily
  maximum tolerated dose (MTD): not established; also recorded: not reached
In vivo
  arthralgia grade 3 events: two
  hypertension considered related to study treatment: 14 patients
  hypertension events of grade 3 or higher: three
  myalgia grade 3: two
Of 30 patients treated with 400 mg/day
  increased alanine transaminase levels: three
patients
  Hypertension: 19%
  Myalgia: 16.7%
  back pain: 11.9%
  grade 3 hypertension: 3.6%
  ocular events: 19.0%
patients, N=84
  AEs leading to dose reductions: 10.7%
  AEs leading to treatment interruption: 72.6%
  bilirubin increase-related events: 75%
  diarrhoea (AE related to treatment): 50%
  dry mouth (AE related to treatment): 34.5%
  events resulting in treatment discontinuation: 35.7%
  palmar-plantar eryrthrodysesthesia (AE related to treatment): 35.7%
  stomatitis (AE related to treatment): 40.5%
Share of AEs, all doses
  AEs considered related to the treatment: 70.4%
  AEs grade 1 or 2 in severity: 89.2%
Tablet 200 mg (n=3)
  AE leading to death: 0 n (%)
  AE leading to discontinuation: 0 n (%)
  AE leading to dose reduction: 0 n (%)
  AE leading to treatment interruption: 0 n (%)
  Alopecia: 1 (33.3) n (%)
  Any AE: 3 (100) n (%)
  Arthralgia: 1 (33.3) n (%)
  Asthenia: 0 n (%)
  Blood bilirubin increased: 2 (66.7) n (%)
  Conjugated bilirubin increased: 0 n (%)
